Laboratory results from PubChem BioAssay.
The source made the active and inactive calls.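 Rule for the calls, unless noted: active = viability at or under a set limit in both replicates, limit being median viability minus 3 SD (cut at about 48% in these data, passing the limit was not always enough); inconclusive = at or under the limit in just one replicate; inactive = at or above the limit in both replicates.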

Assays:
[1] = reducers of endogenous Her2 protein level, primary screen, SKBR3 breast tumor cells, AlphaScreen, ATP viability (AID 461;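 active = Her2 level under about 52% in both replicate screens, with viability over 70% of control, limit read from the data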;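 for Her2 level: lower value means less Her2 protein in the cells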;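 for viability: percent of carrier control wells set as 100% viability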); conditions: 18-24 h, measured here: SKBR3 viability, ATP luminescence, at 10 µM
[2] = target: Receptor tyrosine-protein kinase erbB-2 (Homo sapiens) (UniProt P04626); assay: as above; conditions: 18-24 h, at 10 µM, stronger effect = lower value
Receptor tyrosine-protein kinase erbB-2 (Homo sapiens), sequence (P04626 whole entry, looked up): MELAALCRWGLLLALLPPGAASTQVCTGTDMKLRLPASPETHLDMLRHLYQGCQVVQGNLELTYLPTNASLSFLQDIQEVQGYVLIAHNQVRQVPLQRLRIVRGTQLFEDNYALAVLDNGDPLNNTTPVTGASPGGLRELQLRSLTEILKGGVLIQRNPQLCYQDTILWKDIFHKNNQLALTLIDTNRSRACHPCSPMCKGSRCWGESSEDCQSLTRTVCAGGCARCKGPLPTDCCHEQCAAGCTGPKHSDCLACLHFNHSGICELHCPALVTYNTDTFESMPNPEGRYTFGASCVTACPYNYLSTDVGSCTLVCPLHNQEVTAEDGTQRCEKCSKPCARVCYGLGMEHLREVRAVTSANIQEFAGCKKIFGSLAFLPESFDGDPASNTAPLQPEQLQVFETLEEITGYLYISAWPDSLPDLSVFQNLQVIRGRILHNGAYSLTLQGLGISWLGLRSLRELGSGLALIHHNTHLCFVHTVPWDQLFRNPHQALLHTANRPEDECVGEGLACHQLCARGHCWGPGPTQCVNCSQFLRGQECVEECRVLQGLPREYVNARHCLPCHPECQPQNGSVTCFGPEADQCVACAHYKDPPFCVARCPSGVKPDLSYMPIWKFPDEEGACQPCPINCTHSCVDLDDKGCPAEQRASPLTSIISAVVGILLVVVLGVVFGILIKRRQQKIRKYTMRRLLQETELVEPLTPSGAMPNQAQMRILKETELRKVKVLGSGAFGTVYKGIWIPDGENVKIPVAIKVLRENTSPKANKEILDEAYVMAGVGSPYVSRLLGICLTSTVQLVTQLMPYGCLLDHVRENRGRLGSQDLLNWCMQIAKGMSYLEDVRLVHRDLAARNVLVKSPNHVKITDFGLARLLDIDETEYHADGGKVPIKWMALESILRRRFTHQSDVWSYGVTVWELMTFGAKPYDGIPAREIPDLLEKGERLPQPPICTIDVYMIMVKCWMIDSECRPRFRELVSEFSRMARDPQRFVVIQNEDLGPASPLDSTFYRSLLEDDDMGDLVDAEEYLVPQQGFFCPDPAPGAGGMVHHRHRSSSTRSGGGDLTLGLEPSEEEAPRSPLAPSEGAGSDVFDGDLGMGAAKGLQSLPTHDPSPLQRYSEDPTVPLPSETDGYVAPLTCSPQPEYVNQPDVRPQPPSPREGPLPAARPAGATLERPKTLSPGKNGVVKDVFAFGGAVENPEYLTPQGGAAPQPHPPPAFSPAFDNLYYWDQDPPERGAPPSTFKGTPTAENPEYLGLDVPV

[3] = SK-BR-3 cell growth inhibitors, pilot screen, 24 h, human (AID 572;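 active = viability at or below 10% of carrier control in both of two separate runs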;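 note: compound exposure lasted between 18 and 24 h rather than exactly 24 h; 100% = carrier-treated control wells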); conditions: SK-BR-3 viability, CellTiter-Glo luminescence, at 10 µM, stronger effect = lower value
[4] = HUVEC growth inhibition – cell-based, human, primary screen (AID 575;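 active = viability at or below 30% in both replicate assays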;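 note: 100% = median of untreated cell wells with 0.1% DMSO on each plate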); conditions: HUVEC proliferation, CellTiter-Glo luminescence, 72 h; at 10 µM; stronger effect = lower value
Procedure, shortened: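 Test system – primary HUVEC, no more than 12 passages · Dosing – one dose, 10 µM final, 0.1% DMSO · Times – 72 h treatment at 37 °C · Measured by – ATP-based CellTiter-Glo luminescent read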

[5] = growth inhibitors of H69AR lung tumor, primary screen, human, duplicate replicates (AID 580); conditions: H69AR lung tumor cells viability, ATP luminescence, 72 h; at 10 µM; stronger effect = lower value;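 note: 100% = mean luminescence of untreated wells and 0% = no signal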
[6] = reversal of MRP1-mediated doxorubicin resistance, pilot screen, H69AR cells, doxorubicin co-treatment (AID 601;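 active = viability loss from added drug above about 55%, and viability with drug at most 40%, in both replicates, limit read from the data, passing the limit was not always enough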); conditions: CellTiter-Glo, 72 h, at 10 µM; for differential viability (reversal): stronger effect = higher value
[7] = 384-well plate pilot, post-Golgi transport modulator project, inhibition of yeast transport mutant growth (AID 636; in the data active = inhibition above about 31%); conditions: absorbance 615 nm, about 18 h, stronger effect = higher value
[8] = growth suppression of yeast trafficking mutant, preliminary HTS, modulators of trafficking downstream of Golgi apparatus project, 1536-format plate, OD 615 nm (AID 637; in the data active = inhibition above about 30%); conditions: yeast transport mutant growth, absorbance 615 nm, 18 h; stronger effect = higher value
[9] = H69AR cells + 2 uM doxorubicin, measured here: viability with 2 uM doxorubicin, stronger effect = lower value
[10] = H69AR cells, compound alone cytotoxicity

SMILES | viability [1] | Her2 level [2] | viability [3] | viability [4] | viability [5] | differential viability (reversal) ([6]; H69AR cells + 2 uM doxorubicin) | viability [6, 9] | viability [6, 10] | inhibition [7] | inhibition [8]
COC(=O)c1ccc(CSc2nc3c(cnn3-c3ccc(C)c(C)c3)c(=O)[nH]2)o1 | 90% | 91.5% (inactive) | 90% (inactive) | 18.9% (active) | 88.4% (inactive) | 10.6% (inactive) | 77.8% | 88.4% | -3.6% (inactive) | -1.64% (inactive)
O=C(NCc1ccccc1)c1ccc(OC2CSC2)cc1 | 88% | 103% (inactive) | 88% (inactive) | 91.5% (inactive) | 112% (inactive) | 18.5% (inactive) | 93.6% | 112% | 2.34% (inactive) | -11% (inactive)
CCOC(=O)CNC(=O)CSc1nc(N)cc(N)n1 | 92% | 96% (inactive) | 92% (inactive) | 113% (inactive) | 96.7% (inactive) | 0.07% (inactive) | 96.6% | 96.7% | -4.27% (inactive) | -9.84% (inactive)
Cn1c(Cl)nc2ccccc21 | 115% | 96% (inactive) | 115% (inactive) | 90.7% (inactive) | 94.8% (inactive) | -5.28% (inactive) | 100% | 94.8% | -0.53% (inactive) | 0.97% (inactive)
COc1ccc(Br)cc1C(=O)Nc1nnn(C)n1 | 81.5% | 106% (inactive) | 81.5% (inactive) | 106% (inactive) | 104% (inactive) | 10.9% (inactive) | 93.2% | 104% | 3.95% (inactive) | 30.5% (active)
Cc1ccc(-c2noc(CCC(=O)NCCc3ccccc3Cl)n2)cc1 | 77.5% | 90% (inactive) | 77.5% (inactive) | 103% (inactive) | 99.6% (inactive) | 12% (inactive) | 87.7% | 99.6% | -3.29% (inactive) | -5.17% (inactive)
Cc1cccc(-n2c(Cc3cc(=O)[nH]c(=O)[nH]3)nnc2SCC(=O)NCc2ccco2)c1 | 99.5% | 89.5% (inactive) | 99.5% (inactive) | 108% (inactive) | 111% (inactive) | 13.9% (inactive) | 97.1% | 111% | -7.07% (inactive) | 4.19% (inactive)
O=C(COC(=O)c1cncc(Br)c1)NCCC1=CCCCC1 | 93.5% | 93% (inactive) | 93.5% (inactive) | 101% (inactive) | 97.5% (inactive) | 9.04% (inactive) | 88.4% | 97.5% | -1.28% (inactive) | -1.33% (inactive)
O=S(=O)(NC1CCCC1)c1ccccc1Cl | 94.5% | 97% (inactive) | 94.5% (inactive) | 87.1% (inactive) | 101% (inactive) | 2.58% (inactive) | 98.4% | 101% | 2.73% (inactive) | 6.39% (inactive)
CCN(CC)CCCNC(=O)c1nn(-c2ccc(OC)cc2OC)c(=O)c2ccccc12 | 97% | 103% (inactive) | 97% (inactive) | 72.3% (inactive) | 96.1% (inactive) | -0.935% (inactive) | 97% | 96.1% | -2.57% (inactive) | -7.46% (inactive)
O=c1c2ccccc2nc(SCc2cccc(F)c2)n1Cc1ccco1 | 104% | 97.5% (inactive) | 104% (inactive) | 87.6% (inactive) | 84.2% (inactive) | 1.36% (inactive) | 82.8% | 84.2% | -5.33% (inactive) | -0.63% (inactive)
CN(C)c1ccc(CNn2cnnc2)cc1 | 104% | 88.5% (inactive) | 104% (inactive) | 95.8% (inactive) | 100% (inactive) | -4.28% (inactive) | 105% | 100% | -4.08% (inactive) | 0.67% (inactive)
COc1ccc(NC(=O)CSc2nnc(-c3ccccc3C)n2C)cc1 | 96.5% | 108% (inactive) | 96.5% (inactive) | 113% (inactive) | 100% (inactive) | 13.8% (inactive) | 86.4% | 100% | -4.55% (inactive) | -5.17% (inactive)
Cc1cc(C)n2nc(SCc3cc(=O)n4ccccc4n3)nc2n1 | 100% | 72.5% (inactive) | 100% (inactive) | 107% (inactive) | 101% (inactive) | 5.5% (inactive) | 95.3% | 101% | -4.47% (inactive) | -1% (inactive)
COCCCn1c(SCC(=O)Nc2cccc(C)n2)nnc1-c1ccco1 | 95% | 82.5% (inactive) | 95% (inactive) | 106% (inactive) | 98.5% (inactive) | 12.9% (inactive) | 85.6% | 98.5% | -3.6% (inactive) | -2.95% (inactive)
Cc1c(NC(=O)CN2c3cccc4cccc(c34)S2(=O)=O)c(=O)n(-c2ccccc2)n1C | 122% | 93% (inactive) | 122% (inactive) | 82.6% (inactive) | 102% (inactive) | 19.1% (inactive) | 82.5% | 102% | -4.27% (inactive) | 7.9% (inactive)

SMILES | viability [1] | Her2 level [2] | viability [3] | viability [4] | viability [5] | differential viability (reversal) ([6]; H69AR cells + 2 uM doxorubicin) | viability [6, 9] | viability [6, 10] | inhibition [7] | inhibition [8]
Cc1ccc(C)c(-c2nc3cc(N)ccc3o2)c1 | 78.5% | 106% (inactive) | 78.5% (inactive) | 46.6% (inactive) | 102% (inactive) | 8.46% (inactive) | 93.8% | 102% | -1.18% (inactive) | -6.03% (inactive)
COc1cc(C2c3c(oc4c(C)cc(C)cc4c3=O)C(=O)N2Cc2cccnc2)cc(OC)c1OC (stereo not given) | 110% | 114% (inactive) | 110% (inactive) | 97.6% (inactive) | 110% (inactive) | 6.48% (inactive) | 104% | 110% | 1.33% (inactive) | -3.06% (inactive)
COc1cc(-c2nn3c(-c4cccnc4)nnc3s2)cc(OC)c1OC | 101% | 98.5% (inactive) | 101% (inactive) | 90.3% (inactive) | 92.6% (inactive) | 6.8% (inactive) | 85.8% | 92.6% | -4.87% (inactive) | -4.35% (inactive)
Nc1nc2ccccc2n1C(=O)CCc1ccccc1 | 102% | 83.5% (inactive) | 102% (inactive) | 44.8% (inactive) | 48.4% (active) | -27.6% (inactive) | 76.1% | 48.4% | -2.11% (inactive) | -2.67% (inactive)
O=C(Nc1ccccc1C(F)(F)F)c1cc(S(=O)(=O)N2CCOCC2)ccc1F | 96.5% | 91.5% (inactive) | 96.5% (inactive) | 102% (inactive) | 90.4% (inactive) | 8.93% (inactive) | 81.5% | 90.4% | -6.49% (inactive) | 1.43% (inactive)
CCOc1cc(S(=O)(=O)Nc2ccccn2)ccc1F | 114% | 110% (inactive) | 114% (inactive) | 108% (inactive) | 101% (inactive) | 7.25% (inactive) | 93.3% | 101% | -4% (inactive) | -5.9% (inactive)
Cc1nc2ccc(NC(=O)N3CCC(c4ccccc4)C3)cc2nc1C (stereo not given) | 101% | 93.5% (inactive) | 101% (inactive) | 57.7% (inactive) | 74.8% (inactive) | 9.41% (inactive) | 65.4% | 74.8% | -4.21% (inactive) | -1.43% (inactive)
COc1cc(Cl)c(C)cc1NC(=O)COC(=O)c1cnc(C)cn1 | 108% | 110% (inactive) | 108% (inactive) | 95.1% (inactive) | 97% (inactive) | -2.33% (inactive) | 99.3% | 97% | -4.25% (inactive) | -0.95% (inactive)
COC(=O)c1ccccc1NC(=O)C1CC(=O)N(c2ccc(F)cc2)C1 (stereo not given) | 121% | 77% (inactive) | 121% (inactive) | 108% (inactive) | 96% (inactive) | 15.5% (inactive) | 80.6% | 96% | -6.4% (inactive) | 2.13% (inactive)
CCOc1cc(N2CCOCC2)c(OCC)cc1NC(=O)CSc1cccc[n+]1[O-] | 128% | 93% (inactive) | 128% (inactive) | 94% (inactive) | 86.8% (inactive) | 1.93% (inactive) | 84.8% | 86.8% | -5.26% (inactive) | -4% (inactive)
CCOC(=O)C1=C(c2ccccc2)NC(=O)NC1c1ccc(N(C)C)cc1 (stereo not given) | 85.5% | 87% (inactive) | 85.5% (inactive) | 106% (inactive) | 97.6% (inactive) | 0.56% (inactive) | 97% | 97.6% | -2.08% (inactive) | 14.7% (inactive)
CCOC(=O)Cc1nnc2c(Nc3ccc(C)cc3)nc3nonc3n12 | 97% | 76% (inactive) | 97% (inactive) | 74.9% (inactive) | 94% (inactive) | -1.2% (inactive) | 95.2% | 94% | -4% (inactive) | 7.7% (inactive)
CC(n1cnnn1)C12CC3CC(CC(C3)C1)C2 (stereo not given) | 88.5% | 96% (inactive) | 88.5% (inactive) | 93.4% (inactive) | 96% (inactive) | 11.3% (inactive) | 84.7% | 96% | -1.2% (inactive) | 1.97% (inactive)
CC(Oc1ccc(Br)cc1)C(=O)N1CCc2ccccc21 (stereo not given) | 85.5% | 96.5% (inactive) | 85.5% (inactive) | 107% (inactive) | 96.9% (inactive) | 9.3% (inactive) | 87.6% | 96.9% | -2.76% (inactive) | -3.02% (inactive)
CCOc1ccccc1NS(=O)(=O)c1c(C)noc1C | 97.5% | 93.5% (inactive) | 97.5% (inactive) | 91.3% (inactive) | 109% (inactive) | 16.6% (inactive) | 92.1% | 109% | -3.42% (inactive) | -0.95% (inactive)
COCCNC(=O)CSc1nc(-c2ccc(OC)c(OC)c2)cc(C(F)(F)F)n1 | 98.5% | 94% (inactive) | 98.5% (inactive) | 101% (inactive) | 89% (inactive) | -11.1% (inactive) | 100% | 89% | 1.84% (inactive) | -2.3% (inactive)
